The text below walks through data of ChEMBL document CHEMBL1139980, “Identification of 1-isopropylsulfonyl-2-amine benzimidazoles as a new class of inhibitors of hepatitis B virus” (Eur J Med Chem, 2007).

Assay [1] is described as follows: Selectivity index, ratio of CC50 for HepG2.2.15 cells to IC50 for HBV. Type of assay: functional. The essentials:
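The index was calculated as CC50 divided by IC50. CC50 came from an 8-day MTT assay in HepG2.2.15 cells, and IC50 from fluorescent-PCR quantification of HBV DNA after treatment of confluent HepG2.2.15 cultures.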

A further assay has as its system Hepatitis B virus. Put plainly: Inhibition of cytoplasmic HBV DNA synthesis in HepG2.2.15 cells after 8 days. It is filed as functional, organism-based. The conditions noted are these: for IC50: HepG2.2.15, 192 h. The essentials:
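Confluent HepG2.2.15 cultures were treated with various doses. A 50 µL supernatant sample was added to extraction buffer, boiled for 10 min and centrifuged for 5 min, and aliquots were run in fluorescent PCR with HBV-specific primers and probe. IC50 was taken as the concentration giving 50% inhibition of cytoplasmic HBV DNA synthesis.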

Activity calls are given as the source filed them. The rule behind the calls is not given here.

Broadly, the IC50 is the midpoint of a concentration-inhibition curve. The low end stands for inhibition by little substance, the high end for a need for much substance. With `CC(C)S(=O)(=O)n1c(N)nc2ccc(NC(=O)c3c(F)cccc3F)cc21`, the “Ratio CC50/IC50” value in assay [1] came to 274. The compound further registered an IC50 in the assay with Hepatitis B virus of 700 nM.
With `Cc1ccc(S(=O)(=O)Nc2ccc3nc(N)n(S(=O)(=O)C(C)C)c3c2)cc1`, the “Ratio CC50/IC50” value in assay [1] is listed as 17. For the same compound, half-maximal inhibition in the assay with Hepatitis B virus (IC50) required 4800 nM.
On the same counts, the results for `CC(C)S(=O)(=O)n1c(N)nc2ccc(NC(=O)c3ccccc3Cl)cc21` are 107 and 820 nM.
For `CC(C)S(=O)(=O)n1c(N)nc2ccc(NC(=O)c3ccccc3)cc21`, in assay [1], the “Ratio CC50/IC50” value is over 15. The compound also came in with an IC50 in the assay with Hepatitis B virus of 33700 nM.
Taken in the same sequence, the figures for `CC(C)S(=O)(=O)n1c(N)nc2cc(NC(=O)c3ccc(F)cc3)ccc21` were 9 and 3700 nM.
Consider `COc1cccc(CN(Cc2cccc(OC)c2)c2ccc3nc(N)n(S(=O)(=O)C(C)C)c3c2)c1`, for which the “Ratio CC50/IC50” value in assay [1] is recorded as 123. In addition, in the assay with Hepatitis B virus, half-maximal inhibition (IC50) was put at 700 nM.
For the compound `Cc1ccc(S(=O)(=O)Nc2ccc3c(c2)nc(N)n3S(=O)(=O)C(C)C)cc1`, the “Ratio CC50/IC50” value in assay [1] was 9. For the same compound, the IC50 in the assay on Hepatitis B virus turned out to be 16000 nM.
Take `CC(C)S(=O)(=O)n1c(N)nc2ccc(NC(=O)c3ccc(F)cc3)cc21`: the “Ratio CC50/IC50” value in assay [1] was found to be 56. Also, half-maximal inhibition in the assay on Hepatitis B virus (IC50) was put at 1200 nM.
On to `CC(C)S(=O)(=O)n1c(N)nc2ccc(NC(=O)c3ccccc3F)cc21`, for which, in assay [1], the “Ratio CC50/IC50” value turned out to be 51. For the same compound, the IC50 in the assay with Hepatitis B virus worked out at 940 nM.
`CC(C)S(=O)(=O)n1c(N)nc2cc(NC(=O)c3ccccc3)ccc21`: in assay [1], the “Ratio CC50/IC50” value is over 250. In the assay with Hepatitis B virus, this compound registered a concentration for half-maximal inhibition (IC50) of 2000 nM.
On the same counts, the results for `CC(C)S(=O)(=O)n1c(N)nc2ccc(NS(=O)(=O)c3ccccc3)cc21` are 41 and 1500 nM.
On the same counts, the results for `Nc1ncnc2c1ncn2CCOCP(=O)(O)O` [ADEFOVIR] are 34 and 1700 nM.
Regarding `Nc1ccn([C@@H]2CS[C@H](CO)O2)c(=O)n1` [LAMIVUDINE], in assay [1], the “Ratio CC50/IC50” value is recorded as over 2632.
As for `Cc1ccc(C(=O)Nc2ccc3nc(N)n(S(=O)(=O)C(C)C)c3c2)cc1`, the “Ratio CC50/IC50” value in assay [1] is given as over 119. This compound also registered an IC50 in the assay with Hepatitis B virus of 4200 nM.
`CC(C)S(=O)(=O)n1c(N)nc2ccc(NS(=O)(=O)c3cccc([N+](=O)[O-])c3)cc21`: the “Ratio CC50/IC50” value in assay [1] is on record as 5. 10500 nM corresponded to half-maximal inhibition in the assay with Hepatitis B virus (IC50).
On to `CC(C)S(=O)(=O)n1c(N)nc2ccc(NCc3ccccc3)cc21`, for which the outcome in the assay on Hepatitis B virus was inactive.
